Measurements taken from ChEMBL document CHEMBL4190394, “Discovery of Novel Pazopanib-Based HDAC and VEGFR Dual Inhibitors Targeting Cancer Epigenetics and Angiogenesis Simultaneously” (J Med Chem, 2018).
One block for each molecule: values may come before it. The source made the active and inactive calls. No cut-off for these calls is given here.

Key:
[1] = target: T1, Vascular endothelial growth factor receptor 2 (Homo sapiens, UniProt P35968); assay: Inhibition of VEGFR-2 (unknown origin) after 40 mins by kinase-Glo assay
Method in brief: (§1)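 Kinase-Glo luminescent assay run by a contract lab. Compound, kinase, substrate and ATP diluted in kinase buffer and incubated 40 min at room temperature. IC50 obtained by nonlinear regression of normalized dose–response.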

[2] = system: MOLT-4; assay: Antiproliferative activity against human MOLT4 cells after 72 hrs by MTT assay; format: functional, cell-based; conditions: MOLT-4, 72 h
[3] = system: HUVEC; assay: Cytotoxicity activity against HUVEC after 72 hrs by MTT assay; format: cell-based; conditions: Homo sapiens
Method in brief: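 HUVECs kept in RPMI1640 with 10% FBS at 37 °C, 5% CO2. Cells seeded the day before, grown 12 h, then exposed to a range of compound concentrations for 72 h. Then 0.5% MTT added for 4 h, formazan dissolved in DMSO, and absorbance read at 570 nm.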

[4] = target: T1, Vascular endothelial growth factor receptor 2; assay: Inhibition of VEGFR-2 (unknown origin) at 0.2 uM after 40 mins by kinase-Glo assay relative to control
Method in brief: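 VEGFR-2 tested at a single 200 nM concentration in a Kinase-Glo assay. Compound, kinase, substrate and ATP incubated 40 min at room temperature, then Kinase-Glo reagent added for 15 min and luminescence read. Inhibition rate reported. Replicates n ≥ 2.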

[5] = target: Mast/stem cell growth factor receptor Kit (Homo sapiens, UniProt P10721); assay: Inhibition of C-kit (unknown origin) after 40 mins by kinase-Glo assay; method in brief: as §1
[6] = target: Platelet-derived growth factor receptor beta (Homo sapiens, UniProt P09619); assay: Inhibition of PDGFRbeta (unknown origin) after 40 mins by kinase-Glo assay; method in brief: as §1
[7] = target: Macrophage colony-stimulating factor 1 receptor (Homo sapiens, UniProt P07333); assay: Inhibition of C-fms (unknown origin) after 40 mins by kinase-Glo assay
[8] = target: T1, Vascular endothelial growth factor receptor 2; assay: Inhibition of VEGF-stimulated VEGFR2 phosphorylation in human HUVEC cells at 100 nM preincubated for 2 hrs followed by VEGF stimulation by Western blot analysis; format: cell-based
Method in brief: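 HUVECs pretreated 2 h with compound or DMSO, then stimulated with VEGF (50 ng/ml). Cells lysed in ice-cold RIPA and protein measured by BCA. Lysates run on SDS-PAGE and immunoblotted for phospho-VEGFR-2, with total VEGFR-2 as loading control. Detection by ECL.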

[9] = system: HEL; assay: Antiproliferative activity against human HEL cells after 72 hrs by MTT assay; format: functional, cell-based
[10] = target: Protein deacetylase HDAC6 (Homo sapiens, UniProt Q9UBN7); assay: Inhibition of HDAC6 (unknown origin) using fluorogenic Boc-Lys(acetyl)-AMC as substrate preincubated for 5 mins followed by substrate addition measured after 30 mins by fluorescence-based assay
[11] = system: KG-1; assay: Antiproliferative activity against human KG1 cells after 72 hrs by MTT assay; format: functional, cell-based; conditions: KG-1, 72 h
[12] = system: HUVEC; assay: Antiangiogenic activity in human HUVEC cells assessed as reduction in capillary-like tubular network formation at 0.1 uM after 6 hrs by phase-contrast microscopy; format: functional, cell-based
Method in brief: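 HUVECs trypsinized and seeded at 40000/well on Matrigel polymerized 0.5 h at 37 °C. Cells held 6 h at 37 °C in M199 with 5% FBS, with compound or DMSO. Tube formation viewed and photographed by phase-contrast microscopy at 200 magnification. Three independent experiments.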

[13] = target: Histone deacetylase 8 (Homo sapiens, UniProt Q9BY41); assay: Inhibition of HDAC8 (unknown origin) using fluorogenic Boc-Lys(trifluoroacetyl)-AMC as substrate preincubated for 5 mins followed by substrate addition measured after 30 mins by fluorescence-based assay
[14] = system: HeLa; assay: Antiproliferative activity against human HeLa cells after 72 hrs by MTT assay; format: functional, cell-based
[15] = system: K562; assay: Antiproliferative activity against human K562 cells after 72 hrs by MTT assay; format: functional, cell-based; conditions: K562, 72 h
[16] = target: Histone deacetylase; format: protein assay, Homo sapiens
[17] = target: Vascular endothelial growth factor receptor 1 (Homo sapiens, UniProt P17948); assay: Inhibition of VEGFR-1 (unknown origin) after 40 mins by kinase-Glo assay; method in brief: as §1
[18] = system: MDA-MB-231; assay: Antiproliferative activity against human MDA-MB-231 cells after 72 hrs by MTT assay; format: functional, cell-based; conditions: MDA-MB-231, 72 h
[19] = system: HT-29; assay: Antiproliferative activity against human HT-29 cells after 72 hrs by MTT assay; format: functional, cell-based; conditions: HT-29, 72 h
[20] = target: Fibroblast growth factor receptor 1 (Homo sapiens, UniProt P11362); assay: Inhibition of FGFR1 (unknown origin) after 40 mins by kinase-Glo assay
[21] = system: AGS; assay: Antiproliferative activity against human AGS cells after 72 hrs by MTT assay; format: functional, cell-based
[22] = system: HT-1080; assay: Antiproliferative activity against human HT1080 cells after 72 hrs by MTT assay; format: functional, cell-based; conditions: HT-1080, 72 h
[23] = target: Histone deacetylase 2 (Homo sapiens, UniProt Q92769)
[24] = target: Histone deacetylase 1/2/3 (Homo sapiens) (UniProt Q13547+O15379+Q92769); conditions: HeLa, at 100 nM
[25] = system: PC-3; assay: Antiproliferative activity against human PC3 cells after 72 hrs by MTT assay; format: functional, cell-based; conditions: PC-3, 72 h
[26] = system: ACHN; assay: Antiproliferative activity against human ACHN cells after 72 hrs by MTT assay; format: functional, cell-based
[27] = system: Thoracic aorta; assay: Antiangiogenic activity in Sprague-Dawley rat thoracic aorta ring assessed as reduction in micro-vessel growth at 5 uM treated every day for 6 days by matrigel-based inverted microscopic analysis relative to control; format: functional, tissue-based
Method in brief: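 Aortas taken from 4–6-week-old Sprague–Dawley rats, cut into 1-mm rings and embedded in Matrigel. Rings held 30 min at 37 °C, 5% CO2, then treated daily for 6 days with compound or 0.5% DMSO vehicle. Microvessel outgrowth photographed on day 7 at ×200. Three independent experiments.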

[28] = target: Vascular endothelial growth factor receptor 3 (Homo sapiens, UniProt P35916); assay: Inhibition of VEGFR-3 (unknown origin) after 40 mins by kinase-Glo assay
[29] = system: HT-29; assay: Antitumor activity against human HT-29 cells xenografted in BALB/c nu mouse assessed as tumor growth level at 100 mg/kg, po administered for 25 consecutive days measured every 3 days during compound dosing relative to control; format: functional
Method in brief: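 HT-29 cells (1×10^7) implanted s.c. in right flank of male BALB/c-nu mice aged 5–6 weeks. At about 100 mm³ (day 10), mice randomized 6 per group and dosed orally for 25 consecutive days. Controls received PBS with 5% DMSO. T/C is mean RTV (Vt/V0) treated over control. TGI taken from final tumor weights. Student's two-tailed t test.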

T1 sequence (P35968 whole entry): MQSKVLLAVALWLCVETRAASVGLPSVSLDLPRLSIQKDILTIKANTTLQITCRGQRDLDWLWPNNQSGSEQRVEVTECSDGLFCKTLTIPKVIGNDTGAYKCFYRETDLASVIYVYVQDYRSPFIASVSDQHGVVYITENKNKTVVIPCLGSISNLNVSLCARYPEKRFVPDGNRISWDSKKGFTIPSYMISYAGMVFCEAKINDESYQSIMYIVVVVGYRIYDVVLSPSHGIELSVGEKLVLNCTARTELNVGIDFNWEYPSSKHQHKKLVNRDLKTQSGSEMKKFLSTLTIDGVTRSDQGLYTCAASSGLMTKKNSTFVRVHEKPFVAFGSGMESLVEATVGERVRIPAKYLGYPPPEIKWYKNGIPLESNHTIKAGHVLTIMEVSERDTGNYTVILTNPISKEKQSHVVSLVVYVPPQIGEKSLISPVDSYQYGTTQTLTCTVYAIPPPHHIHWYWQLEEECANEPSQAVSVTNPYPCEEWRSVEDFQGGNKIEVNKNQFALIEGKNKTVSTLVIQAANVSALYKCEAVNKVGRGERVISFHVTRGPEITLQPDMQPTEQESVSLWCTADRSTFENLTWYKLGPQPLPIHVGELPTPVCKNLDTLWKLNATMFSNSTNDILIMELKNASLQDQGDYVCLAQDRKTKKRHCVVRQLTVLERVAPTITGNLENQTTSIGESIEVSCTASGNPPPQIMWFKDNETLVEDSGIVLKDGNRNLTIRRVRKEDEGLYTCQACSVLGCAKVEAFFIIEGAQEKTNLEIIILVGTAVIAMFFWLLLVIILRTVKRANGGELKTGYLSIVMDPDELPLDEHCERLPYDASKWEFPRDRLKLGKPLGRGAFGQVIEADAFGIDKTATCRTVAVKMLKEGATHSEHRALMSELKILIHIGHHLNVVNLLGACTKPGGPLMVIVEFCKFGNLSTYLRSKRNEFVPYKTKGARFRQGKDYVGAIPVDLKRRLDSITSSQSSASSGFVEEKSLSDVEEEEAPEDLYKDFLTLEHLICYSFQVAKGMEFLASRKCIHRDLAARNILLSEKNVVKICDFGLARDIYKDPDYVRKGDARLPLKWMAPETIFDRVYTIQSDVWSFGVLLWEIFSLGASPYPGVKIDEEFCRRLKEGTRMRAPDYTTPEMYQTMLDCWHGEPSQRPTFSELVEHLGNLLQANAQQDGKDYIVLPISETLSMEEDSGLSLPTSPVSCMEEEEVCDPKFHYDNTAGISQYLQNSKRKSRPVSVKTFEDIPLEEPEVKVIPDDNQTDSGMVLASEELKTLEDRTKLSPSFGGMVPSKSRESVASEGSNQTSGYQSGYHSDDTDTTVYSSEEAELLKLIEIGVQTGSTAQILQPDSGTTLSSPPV
Chain of Protein deacetylase HDAC6 (Q9UBN7 whole entry): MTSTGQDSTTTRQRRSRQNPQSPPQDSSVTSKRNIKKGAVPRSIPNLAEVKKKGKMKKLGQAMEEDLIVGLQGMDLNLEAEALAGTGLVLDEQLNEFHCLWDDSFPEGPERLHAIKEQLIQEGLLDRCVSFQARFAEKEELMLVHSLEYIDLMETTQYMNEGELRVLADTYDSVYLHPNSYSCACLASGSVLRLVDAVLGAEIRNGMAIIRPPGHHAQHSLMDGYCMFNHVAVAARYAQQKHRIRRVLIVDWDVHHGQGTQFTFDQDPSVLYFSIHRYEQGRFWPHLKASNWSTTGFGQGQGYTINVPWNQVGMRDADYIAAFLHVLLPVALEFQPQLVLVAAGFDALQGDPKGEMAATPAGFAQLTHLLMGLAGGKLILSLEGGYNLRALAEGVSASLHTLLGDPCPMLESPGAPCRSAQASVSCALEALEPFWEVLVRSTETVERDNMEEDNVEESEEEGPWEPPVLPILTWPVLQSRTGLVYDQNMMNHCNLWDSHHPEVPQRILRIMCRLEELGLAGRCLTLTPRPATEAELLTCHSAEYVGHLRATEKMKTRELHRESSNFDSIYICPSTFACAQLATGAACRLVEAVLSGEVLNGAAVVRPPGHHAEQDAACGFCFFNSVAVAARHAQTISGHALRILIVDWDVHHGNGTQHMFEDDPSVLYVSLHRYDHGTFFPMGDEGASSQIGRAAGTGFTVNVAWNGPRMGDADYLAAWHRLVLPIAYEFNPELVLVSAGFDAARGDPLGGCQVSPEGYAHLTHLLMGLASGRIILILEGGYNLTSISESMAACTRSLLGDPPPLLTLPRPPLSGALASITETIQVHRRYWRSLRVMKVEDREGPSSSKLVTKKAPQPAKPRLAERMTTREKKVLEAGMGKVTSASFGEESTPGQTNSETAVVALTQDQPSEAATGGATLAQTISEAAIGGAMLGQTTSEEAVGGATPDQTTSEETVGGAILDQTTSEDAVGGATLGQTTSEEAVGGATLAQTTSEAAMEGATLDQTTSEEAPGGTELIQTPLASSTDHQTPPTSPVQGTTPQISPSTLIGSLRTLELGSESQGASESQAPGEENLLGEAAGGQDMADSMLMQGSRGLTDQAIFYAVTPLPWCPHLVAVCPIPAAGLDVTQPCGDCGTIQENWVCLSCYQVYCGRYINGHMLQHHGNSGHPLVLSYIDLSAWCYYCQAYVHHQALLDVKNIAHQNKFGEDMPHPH
Chain of Fibroblast growth factor receptor 1 (P11362 whole entry): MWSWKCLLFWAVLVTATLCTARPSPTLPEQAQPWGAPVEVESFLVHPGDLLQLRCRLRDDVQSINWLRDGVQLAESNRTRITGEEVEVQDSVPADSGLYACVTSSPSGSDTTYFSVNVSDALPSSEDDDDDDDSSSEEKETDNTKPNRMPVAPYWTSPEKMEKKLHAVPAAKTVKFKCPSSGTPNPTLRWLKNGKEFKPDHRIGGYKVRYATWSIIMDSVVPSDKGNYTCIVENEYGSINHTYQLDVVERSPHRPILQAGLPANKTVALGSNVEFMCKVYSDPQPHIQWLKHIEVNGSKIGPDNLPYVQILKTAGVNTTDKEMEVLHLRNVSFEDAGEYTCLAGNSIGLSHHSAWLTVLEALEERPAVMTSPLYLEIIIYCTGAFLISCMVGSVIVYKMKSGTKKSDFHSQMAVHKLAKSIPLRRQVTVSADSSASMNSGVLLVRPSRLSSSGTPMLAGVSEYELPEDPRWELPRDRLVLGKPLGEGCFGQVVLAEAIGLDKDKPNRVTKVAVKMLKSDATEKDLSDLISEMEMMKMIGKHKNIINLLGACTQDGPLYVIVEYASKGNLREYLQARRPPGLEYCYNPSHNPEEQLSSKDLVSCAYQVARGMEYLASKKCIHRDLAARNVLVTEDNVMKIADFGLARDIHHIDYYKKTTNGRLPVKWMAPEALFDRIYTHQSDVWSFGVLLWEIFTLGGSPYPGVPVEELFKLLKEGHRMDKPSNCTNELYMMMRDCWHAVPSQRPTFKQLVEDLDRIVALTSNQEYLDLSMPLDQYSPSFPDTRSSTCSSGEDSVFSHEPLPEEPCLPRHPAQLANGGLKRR
Chain of Histone deacetylase 8 (Q9BY41 whole entry): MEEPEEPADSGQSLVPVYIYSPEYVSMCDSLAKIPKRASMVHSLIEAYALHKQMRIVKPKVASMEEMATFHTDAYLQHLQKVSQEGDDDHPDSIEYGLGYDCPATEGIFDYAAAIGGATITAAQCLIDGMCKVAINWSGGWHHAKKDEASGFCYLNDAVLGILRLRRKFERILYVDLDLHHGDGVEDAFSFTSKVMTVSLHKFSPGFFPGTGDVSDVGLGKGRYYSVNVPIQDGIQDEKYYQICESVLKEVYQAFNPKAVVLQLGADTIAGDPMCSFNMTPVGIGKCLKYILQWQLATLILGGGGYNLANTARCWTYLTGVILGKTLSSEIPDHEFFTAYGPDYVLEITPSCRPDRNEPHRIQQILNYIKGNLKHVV
Chain of Macrophage colony-stimulating factor 1 receptor (P07333 whole entry): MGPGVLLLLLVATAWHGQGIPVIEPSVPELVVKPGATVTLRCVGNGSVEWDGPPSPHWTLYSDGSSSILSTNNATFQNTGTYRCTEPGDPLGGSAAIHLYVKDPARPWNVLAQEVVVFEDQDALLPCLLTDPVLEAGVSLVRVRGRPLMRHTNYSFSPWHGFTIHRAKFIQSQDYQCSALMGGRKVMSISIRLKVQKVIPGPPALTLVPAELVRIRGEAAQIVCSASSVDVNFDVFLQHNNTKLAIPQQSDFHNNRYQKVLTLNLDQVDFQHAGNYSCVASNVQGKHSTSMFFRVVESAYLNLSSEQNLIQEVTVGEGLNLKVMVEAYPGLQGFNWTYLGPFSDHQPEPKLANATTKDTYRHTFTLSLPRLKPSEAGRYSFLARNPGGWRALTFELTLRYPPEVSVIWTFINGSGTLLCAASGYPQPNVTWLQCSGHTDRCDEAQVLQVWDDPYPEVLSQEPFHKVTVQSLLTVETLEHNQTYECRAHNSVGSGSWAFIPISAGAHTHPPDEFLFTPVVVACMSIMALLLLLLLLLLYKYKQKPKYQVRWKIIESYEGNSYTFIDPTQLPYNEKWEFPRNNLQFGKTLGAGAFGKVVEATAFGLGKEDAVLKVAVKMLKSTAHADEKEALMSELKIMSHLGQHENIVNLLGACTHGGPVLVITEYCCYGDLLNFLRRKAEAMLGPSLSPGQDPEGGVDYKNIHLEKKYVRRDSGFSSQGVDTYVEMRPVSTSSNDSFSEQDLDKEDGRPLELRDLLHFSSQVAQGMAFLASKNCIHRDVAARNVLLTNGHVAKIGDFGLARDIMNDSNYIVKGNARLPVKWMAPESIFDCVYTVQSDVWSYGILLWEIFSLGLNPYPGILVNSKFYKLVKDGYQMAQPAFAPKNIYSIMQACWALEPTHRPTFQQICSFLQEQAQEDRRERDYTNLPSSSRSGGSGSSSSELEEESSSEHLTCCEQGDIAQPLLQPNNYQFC

IC50 [1]: 46 nM
IC50 [2]: 310 nM
inhibition [4]: 93%
IC50 [5]: 163 nM
IC50 [6]: 111 nM
IC50 [7]: 581 nM
inhibition [8]: Active
IC50 [10]: 72 nM
IC50 [13]: 1660 nM
IC50 [14]: 4360 nM
IC50 [15]: 990 nM
IC50 [16]: 3.3 nM
IC50 [17]: 35 nM
IC50 [18]: 2960 nM
IC50 [19]: 2510 nM
IC50 [20]: 409 nM
IC50 [21]: 4440 nM
IC50 [22]: 1970 nM
IC50 [23]: 380 nM
inhibition [24]: Active
IC50 [25]: 1690 nM
IC50 [26]: > 5000 nM
IC50 [28]: 113 nM
SMILES: Cc1c2ccc(N(C)c3ccnc(Nc4ccc(C(=O)NCCCCCCC(=O)NO)cc4)n3)cc2nn1C
IC50 [3]: 21100 nM
IC50 [9]: 2800 nM
IC50 [11]: 1600 nM
Activity [12]: Active
Activity [27]: Active

inhibition [8]: inactive
SMILES: O=C(CCCCCCC(=O)Nc1ccccc1)NO [VORINOSTAT]
T/C [29]: 66%
